Where two headings read alike, the source gives them in different places.
Assays:
MRC-5 = experiment: MTT assay, MRC-5 diploid fibroblasts; type: cell-based, human; conditions: read-out: anticancer activity (IC50) MRC-5
Outline: (§1)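 ATCC-sourced human cells kept at 37 °C, 5% CO2, humidified air. Cells treated with test compound at various concentrations for 96 h; DMSO as control, cisplatin as positive control. MTT (0.4 mg mL–1) added for a further 4 h, medium aspirated, formazan dissolved in DMSO, absorbance read at 490 nm. IC50 taken as the concentration giving 50% growth inhibition.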

HepG2 = experiment: MTT assay, HepG2 liver carcinoma cells; type: cell-based, human
Outline: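 HepG2 cells from ATCC, kept at 37 °C, 5% CO2, humidified air. Cells were exposed to the test compound at various concentrations, with DMSO as control, for 96 h. MTT (0.4 mg mL–1) was then added for 4 h. Medium was aspirated, formazan dissolved in DMSO, and absorbance read at 490 nm. IC50 was taken as the concentration giving 50% growth inhibition.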

HT29 = experiment: MTT assay, HT29 colorectal cancer cells; type: cell-based, human; conditions: read-out: anticancer activity (IC50) HT29
Outline: as §1

SGC7901 = experiment: MTT assay, SGC7901 gastric carcinoma cells; type: cell-based, human; conditions: read-out: anticancer activity (IC50) SGC7901
Outline: as §1

A549 = experiment: MTT assay, A549 cancerous alveolar epithelial cells; type: cell-based, human; conditions: read-out: anticancer activity (IC50) A549
Outline: as §1

[1] = UV-vis absorption spectra; type: physicochemical; conditions: ethanol as the solvent
Outline: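 Absorption spectra taken in 1.0 cm quartz cells in anhydrous ethanol at room temperature. Ethanolic compound solution (25 μg mL–1 before dilution) made up in a 10 mL volumetric flask and equilibrated 2 min before measurement.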

[2] = Fluorescence spectra and quantum yield; type: physicochemical; conditions: for ε × Φ, fluorescent brightness / λem – λabs, Stokes shift / λem, emission wavelength / λex, best excitation wavelength: ethanol as the solvent; for Φ, quantum yield: ethanol, rhodamine as the reference
Outline: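 Emission spectra recorded with xenon lamp excitation in 1.0 cm quartz cells at room temperature, excitation and emission slits 5.0 nm. Ethanolic compound solution (25 μg mL–1 before dilution) diluted in a 10 mL flask with buffer solutions, pH set with dilute HCl or NaOH, then equilibrated 2 min. Quantum yield in anhydrous ethanol from integrated emission relative to rhodamine 6G standard (5.0 μg mL–1 in anhydrous ethanol).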

[3] = system: HepG2 liver carcinoma cells; experiment: Clonogenic assay for long-term anticancer activity; type: cell-based, human; conditions: HepG2, 18 h exposure, colonies counted after 10 days
Outline: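 HepG2 cells seeded at 2 × 10^5 per well and attached overnight, then exposed 18 h to test compound at 0.01, 0.1, 1 or 10 μM, with vehicle alone as control. Replated at 700 cells/well in triplicate and grown 10 days at 37 °C, 5% CO2. Washed in ice-cold PBS, fixed in cold methanol 20 min, stained with 0.5% methylene blue 30 min; colonies of >50 cells counted. IC50 estimated from mean treated/untreated colony ratio.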

Cyclic voltammetry = type: physicochemical; conditions: anhydrous ethanol, 1.0 × 10^–4 M, Fc/Fc^+ internal standard
Outline: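 Three-electrode cell: Pt foil working electrode, Pt wire counter electrode, Ag/AgCl reference. Fc/Fc+ couple served as internal standard.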

[4] = Homo sapiens, HepG2, 96 h, read-out: anticancer activity (IC50) HepG2, MTT assay, liver carcinoma cells, 96 h incubation
[5] = read-out: anticancer activity (IC50) HepG2, MTT assay, liver carcinoma cells, 96 h incubation

## COc1ccc(C(=O)C2=C3NCCCN3C3Oc4ccc(Br)cc4C(=O)C3=C2)cc1 (centres unmarked) [3ae, 9-Bromo-5-(4-methoxybenzoyl)-2,3,4,12a-tetrahydro-1H,7H-chromeno[3′,2′:5,6]pyrido-[1,2-a]pyrimidin-7-one]
MRC-5; Homo sapiens, MRC5, 96 h
  IC50: 31.3 µM
HepG2; [4]
  IC50: 15.4 µM
HT29; Homo sapiens, HT-29, 96 h
  IC50: 18.8 µM
SGC7901; Homo sapiens, SGC-7901, 96 h
  IC50: 17.8 µM
A549; Homo sapiens, A549, 96 h
  IC50: 27.5 µM
[1]
  ε, absorption coefficient: 23.56 mL mg^–1 cm^–1
  λabs, maximal absorption wavelength: 441.5 nm
[2]
  ε × Φ, fluorescent brightness: 10.08 mL mg^–1 cm^–1
  λem – λabs, Stokes shift: 79.0 nm
  λem, emission wavelength: 520.5 nm
  λex, best excitation wavelength: 466.0 nm
  Φ, quantum yield: 0.428

## COc1ccc(C(=O)C2=C3NCCCCN3C3Oc4ccc(Br)cc4C(=O)C3=C2)cc1 (centres unmarked) [3fe, 10-Bromo-6-(4-methoxybenzoyl)-1,2,3,4,5,13a-hexahydro-8H-chromeno[3′,2′:5,6]pyrido-[1,2-a][1,3]diazepin-8-one]
MRC-5; Homo sapiens, MRC5, 96 h
  IC50: 34.8 µM
HepG2; [4]
  IC50: < 10 µM
HepG2; [5]
  IC50: 9.5 µM
HT29; Homo sapiens, HT-29, 96 h
  IC50: 13.3 µM
SGC7901; Homo sapiens, SGC-7901, 96 h
  IC50: 13.5 µM
A549; Homo sapiens, A549, 96 h
  IC50: 27.5 µM
[1]
  ε, absorption coefficient: 113.48 mL mg^–1 cm^–1
  λabs, maximal absorption wavelength: 443.5 nm
[2]
  ε × Φ, fluorescent brightness: 37.33 mL mg^–1 cm^–1
  λem – λabs, Stokes shift: 82.5 nm
  λem, emission wavelength: 526.0 nm
  λex, best excitation wavelength: 470.0 nm
  Φ, quantum yield: 0.329

## COc1ccc(C(=O)C2=C3NCCCCN3C3Oc4ccc(F)cc4C(=O)C3=C2)cc1 (centres unmarked) [3fc, 10-Fluoro-6-(4-methoxybenzoyl)-1,2,3,4,5,13a-hexahydro-8H-chromeno[3′,2′:5,6]pyrido-[1,2-a][1,3]diazepin-8-one]
MRC-5; Homo sapiens, MRC5, 96 h
  IC50: 48 µM
HepG2; [4]
  IC50: 18.9 µM
HT29; Homo sapiens, HT-29, 96 h
  IC50: 29.8 µM
SGC7901; Homo sapiens, SGC-7901, 96 h
  IC50: 26.7 µM
A549; Homo sapiens, A549, 96 h
  IC50: 39.6 µM
[1]
  ε, absorption coefficient: 111.53 mL mg^–1 cm^–1
  λabs, maximal absorption wavelength: 442.0 nm
[2]
  ε × Φ, fluorescent brightness: 74.72 mL mg^–1 cm^–1
  λem – λabs, Stokes shift: 83.5 nm
  λem, emission wavelength: 525.5 nm
  λex, best excitation wavelength: 461.0 nm
  Φ, quantum yield: 0.671

## COc1ccc(C(=O)C2=C3NCCCCN3C3Oc4ccc(Cl)cc4C(=O)C3=C2)cc1 (centres unmarked) [3fd, 10-Chloro-6-(4-methoxybenzoyl)-1,2,3,4,5,13a-hexahydro-8H-chromeno[3′,2′:5,6]pyrido-[1,2-a][1,3]diazepin-8-one]
MRC-5; Homo sapiens, MRC5, 96 h
  IC50: 33.1 µM
HepG2; [4]
  IC50: 11.2 µM
HT29; Homo sapiens, HT-29, 96 h
  IC50: 26.8 µM
SGC7901; Homo sapiens, SGC-7901, 96 h
  IC50: 14.8 µM
A549; Homo sapiens, A549, 96 h
  IC50: 33.5 µM
[3]
  IC50, colony-forming ratio: 5.99 µM
[1]
  ε, absorption coefficient: 81.07 mL mg^–1 cm^–1
  λabs, maximal absorption wavelength: 443.0 nm
[2]
  ε × Φ, fluorescent brightness: 53.75 mL mg^–1 cm^–1
  λem – λabs, Stokes shift: 83.0 nm
  λem, emission wavelength: 526.0 nm
  λex, best excitation wavelength: 470.0 nm
  Φ, quantum yield: 0.663
Cyclic voltammetry
  first onset of reduction: −1.04 V
  reversible reduction wave: −1.19 V

## COc1ccc(C(=O)C2=C3NCCCN3C3Oc4ccc(Cl)cc4C(=O)C3=C2)cc1 (centres unmarked) [3ad, 9-Chloro-5-(4-methoxybenzoyl)-2,3,4,12a-tetrahydro-1H,7H-chromeno[3′,2′:5,6]pyrido-[1,2-a]pyrimidin-7-one]
MRC-5; Homo sapiens, MRC5, 96 h
  IC50: 34.9 µM
HepG2; [4]
  IC50: 30.9 µM
HT29; Homo sapiens, HT-29, 96 h
  IC50: 26.9 µM
SGC7901; Homo sapiens, SGC-7901, 96 h
  IC50: 18.7 µM
A549; Homo sapiens, A549, 96 h
  IC50: 34.3 µM
[1]
  ε, absorption coefficient: 50.07 mL mg^–1 cm^–1
  λabs, maximal absorption wavelength: 440.0 nm
[2]
  ε × Φ, fluorescent brightness: 23.23 mL mg^–1 cm^–1
  λem – λabs, Stokes shift: 80.0 nm
  λem, emission wavelength: 520.0 nm
  λex, best excitation wavelength: 449.0 nm
  Φ, quantum yield: 0.464

## COc1ccc(C(=O)C2=C3NCCCN3C3Oc4ccc(F)cc4C(=O)C3=C2)cc1 (centres unmarked) [3ac, 9-Fluoro-5-(4-methoxybenzoyl)-2,3,4,12a-tetrahydro-1H,7H-chromeno[3′,2′:5,6]pyrido-[1,2-a]pyrimidin-7-one]
HepG2; [4]
  IC50: > 100 µM
SGC7901; Homo sapiens, SGC-7901, 96 h
  IC50: > 100 µM
A549; Homo sapiens, A549, 96 h
  IC50: > 100 µM
[1]
  λabs, maximal absorption wavelength: 440.5 nm
[2]
  λem – λabs, Stokes shift: 79.0 nm
  λem, emission wavelength: 519.5 nm
  λex, best excitation wavelength: 464.0 nm
  Φ, quantum yield: 0.476

## N.N.[Cl][Pt][Cl] [DDP, Cisplatin, reference compound]
MRC-5; MTT assay, diploid fibroblasts (normal cells), 96 h incubation
  IC50: 8.2 µM
HepG2; [5]
  IC50: 3 µM
HT29; MTT assay, colorectal cancer cells, 96 h incubation
  IC50: 14.3 µM
SGC7901; MTT assay, gastric carcinoma cells, 96 h incubation
  IC50: 2.3 µM
A549; MTT assay, cancerous alveolar epithelial cells, 96 h incubation
  IC50: 8.4 µM

From article PMC6044579 (ACS Omega, 2017)
